Data: ChEMBL document CHEMBL2429718, “MT-Stabilizer, Dictyostatin, Exhibits Prolonged Brain Retention and Activity: Potential Therapeutic Implications” (ACS Med Chem Lett, 2013)
Active and inactive are the calls of the source. The calls are words filed in the database; no cut-off is given here.

How the values were obtained:
[1] = Drug uptake in CD1 mouse brain at 5 mg/kg, ip administered as single dose at 16 hrs; assay type: ADME, organism-based; parameters: dose 5 mg/kg, route intraperitoneal; details: read-out: Drug uptake
Procedure, shortened: (§1)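 CD1 mice received one i.p. dose of 5 mg/kg. Blood and brain were taken from groups of animals at several times after dosing, with n = 3 mice per time point, and compound levels were measured in plasma and brain. Exposure was expressed as AUC over 0.25–4 h. Concentrations at 4 h and 16 h are given as mean ± SD.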

[2] = Drug uptake in CD1 mouse brain at 5 mg/kg, ip administered as single dose at 4 hrs; assay type: ADME, organism-based; parameters: dose 5 mg/kg, route intraperitoneal; details: read-out: Drug uptake; procedure, shortened: as §1
[3] = Plasma concentration in CD1 mouse at 5 mg/kg, ip administered as single dose at 4 hrs; assay type: ADME, organism-based; parameters: dose 5 mg/kg, route intraperitoneal; procedure, shortened: as §1
[4] = tested on: Plasma; assay: (§2) Plasma concentration in CD1 mouse at 5 mg/kg, ip administered as single dose at 16 hrs; assay type: ADME, organism-based; parameters: dose 5 mg/kg, route intraperitoneal; details: mouse, in vivo, 16 h, BLD = below limit of detection; procedure, shortened: as §1
[5] = tested on: HEK293; assay: Stabilization of microtubule in HEK293 cells assessed as increase in acetylated alpha-tubulin at 100 nM after 4 hrs by ELISA; assay type: cell-based; details: Homo sapiens
Procedure, shortened: (§3)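 In HEK293 cells, microtubule stabilization was read as compound-induced elevation of acetylated α-tubulin. Compounds were tested across a concentration series that included 1, 10 and 100 nM, with n = 4 per condition. Values are given as mean ± SEM.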

[6] = tested on: HEK293; assay: Stabilization of microtubule in HEK293 cells assessed as increase in acetylated alpha-tubulin after 4 hrs by ELISA; assay type: cell-based; details: Homo sapiens; procedure, shortened: as §3
[7] = AUC (0.25 to 4 hrs) in CD1 mouse plasma at 5 mg/kg, ip administered as single dose at 4 hrs; assay type: ADME, organism-based; parameters: time 0.25-4 hr, dose 5 mg/kg, route intraperitoneal; procedure, shortened: as §1
[8] = AUC (0.25 to 4 hrs) in CD1 mouse brain at 5 mg/kg, ip administered as single dose at 4 hrs; assay type: ADME, organism-based; parameters: time upper 4 hr, time lower 0.25 hr, dose 5 mg/kg, route intraperitoneal; procedure, shortened: as §1
[9] = tested on: Plasma; assay: Fraction unbound in CD1 mouse plasma at 5 mg/kg, ip dministered as single dose; assay type: ADME, organism-based; parameters: dose 5 mg/kg, route intraperitoneal; details: in vivo
[10] = tested on: Brain; assay: Stabilization of microtubule brain in CD1 mouse assessed as increase in acetylated alpha-tubulin at 5 mg/kg, ip administered as single dose measured after 7 days relative to vehicle-treated control; assay type: functional, organism-based; parameters: dose 5 mg/kg
Procedure, shortened: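 Wild-type mice received one i.p. dose of 5 mg/kg, with DMSO as vehicle control, and 3 mice per treatment. Brains were collected 7 days later and the acetylated α-tubulin to α-tubulin ratio was measured. The mean ratio of treated mice was normalized to that of vehicle-treated mice.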

[11] = as §2; assay type: ADME, organism-based; parameters: dose 5 mg/kg, route intraperitoneal; details: CD1, mouse, plasma; procedure, shortened: as §1
[12] = tested on: HEK293; assay: Stabilization of microtubule in HEK293 cells assessed as increase in acetylated alpha-tubulin at 1to 10 nM after 4 hrs by ELISA; assay type: cell-based; details: Homo sapiens; procedure, shortened: as §3
[13] = Fraction unbound in CD1 mouse brain at 5 mg/kg, ip administered as single dose; assay type: ADME, organism-based; parameters: dose 5 mg/kg, route intraperitoneal; details: in vivo
[14] = AUC (0.5 to 16 hrs) in CD1 mouse brain at 5 mg/kg, ip administered as single dose at 4 hrs; assay type: ADME, organism-based; parameters: time 0.5-16 hr, dose 5 mg/kg, route intraperitoneal

`C/C1=C/C[C@@H](/C(C)=C/c2csc(C)n2)OC(=O)C[C@H](O)C(C)(C)C(=O)[C@H](C)[C@@H](O)[C@@H](C)CCC1` [EPOTHILONE D] gave a concentration at 16 h [1] of 111 nM, a concentration at 4 h [2] of 161 nM and a concentration at 4 h [3] of 19 nM. The Cp [4] was “BLD”, the Activity [5] was “Active” and the Activity [6] was “Dose-dependent effect”.
For `C=C/C=C\[C@H](C)[C@H](OC(N)=O)[C@@H](C)[C@H](O)[C@@H](C)C/C(C)=C\[C@H](C)[C@@H](O)[C@@H](C)/C=C\[C@@H](O)C[C@@H]1OC(=O)[C@H](C)[C@@H](O)[C@H]1C` [DISERMOLIDE], the AUC(0-t) at 4 h [7] was 0.439 µM·h, the AUC(0-t) at 4 h [8] was 0.112 µM·h and the Activity [6] was “Dose-dependent effect”.
In the case of `C=C/C=C\[C@H](C)[C@@H]1OC(=O)/C=C\C=C\[C@@H](C)[C@@H](O)C[C@H](O)/C=C\[C@H](C)[C@H](O)[C@@H](C)C[C@@H](C)CC[C@@H](O)[C@@H]1C` [DICTYOSTATIN], the concentration at 16 h [1] was 383 nM, the Fu [9] was 0.9% and the Activity [10] was “Active”. It also gave an AUC(0-t) at 4 h [7] of 5.54 µM·h, a concentration at 4 h [2] of 412 nM and a concentration at 4 h [3] of 83 nM. The concentration at 16 h [11] was 77 nM, the Activity [12] was “Active” and the Fu [13] was 0.5%. The AUC(0-t) [14] was 6.25 µM·h and the Activity [6] was “Dose-dependent effect”.
